Columns and labels:
Assay type in all cases: functional
[1] = Cytotoxicity against human Hs 578T cells assessed as cell growth at 10 uM; details: read-out: Activity
Procedure, shortened: (§1)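 Single-dose NCI-60 screen at 10 µM. Cells were grown in RPMI 1640 with 5% FBS and 2 mM L-glutamine, then treated for 48 h at 37 °C. Protein was measured by SRB staining with absorbance at 515 nm. Percentage growth was recorded, and inhibition percentage was calculated as 100 minus growth percentage.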

SK-MEL-5 = experiment: Cytotoxicity against human SK-MEL-5 cells assessed as cell growth at 10 uM; details: read-out: Activity
Procedure, shortened: (§2)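 NCI-60 screen: cells grown in RPMI 1640 with 5% FBS and 2 mM L-glutamine, plated at 5000–40,000 cells/well according to doubling time, and preincubated 24 h at 37 °C, 5% CO2. The single 10 µM dose (DMSO stock) was added, then incubated 48 h. Cells were TCA-fixed and stained with 0.4% SRB, read at 515 nm, and growth % calculated against time-zero and control plates.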

NCI/ADR-RES = experiment: Cytotoxicity against human NCI/ADR-RES cells assessed as cell growth at 10 uM; details: read-out: Activity; procedure, shortened: as §2
HCC 2998 = experiment: Cytotoxicity against human HCC2998 cells assessed as cell growth at 10 uM; details: read-out: Activity; procedure, shortened: as §1
MCF7 = experiment: Cytotoxicity against human MCF7 cells assessed as cell growth at 10 uM; details: read-out: Activity; procedure, shortened: as §2
NCI-H322M = experiment: Cytotoxicity against human NCI-H322M cells assessed as cell growth at 10 uM; details: read-out: Activity; procedure, shortened: as §2
SF-539 = experiment: Cytotoxicity against human SF539 cells assessed as cell growth at 10 uM; details: read-out: Activity; procedure, shortened: as §2
MDA-MB-435 = experiment: Cytotoxicity against human MDA-MB-435 cells assessed as cell growth at 10 uM; details: read-out: Activity; procedure, shortened: as §2
T47D = experiment: Cytotoxicity against human T47D cells assessed as cell growth at 10 uM; details: read-out: Activity; procedure, shortened: as §2
[2] = Growth inhibition of human NCI60 cells at 10 uM after 48 hrs by sulforhodamine B assay relative to control; details: NCI60, 48 h, read-out: GI
Procedure, shortened: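 Single-dose NCI screen at 10 µM across the 60-line panel, 48 h exposure at 37 °C after a 24 h preincubation. Adherent cells were fixed with cold TCA and stained with 0.4% SRB, and absorbance was read at 515 nm. Inhibition % was taken as 100 minus growth %, and the mean across all lines was reported.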

OVCAR-8 = experiment: Cytotoxicity against human OVCAR8 cells assessed as cell growth at 10 uM; details: read-out: Activity; procedure, shortened: as §2
KM12 = experiment: Cytotoxicity against human KM12 cells assessed as cell growth at 10 uM; details: read-out: Activity; procedure, shortened: as §2
NCI-H226 = experiment: Cytotoxicity against human NCI-H226 cells assessed as cell growth at 10 uM; details: read-out: Activity; procedure, shortened: as §2
[3] = Cytotoxicity against human […] cells assessed as cell growth at 10 uM; details: read-out: Activity; procedure, shortened: as §2
UACC-62 = experiment: Cytotoxicity against human UACC62 cells assessed as cell growth at 10 uM; details: read-out: Activity; procedure, shortened: as §2
SR = experiment: Cytotoxicity against human SR cells assessed as cell growth at 10 uM; details: read-out: Activity; procedure, shortened: as §2
SN12C = experiment: Cytotoxicity against human SN12C cells assessed as cell growth at 10 uM; details: read-out: Activity; procedure, shortened: as §2
BT-549 = experiment: Cytotoxicity against human BT549 cells assessed as cell growth at 10 uM; details: read-out: Activity; procedure, shortened: as §1
U-251 = experiment: Cytotoxicity against human U251 cells assessed as cell growth at 10 uM; details: read-out: Activity; procedure, shortened: as §2
SW-620 = experiment: Cytotoxicity against human SW620 cells assessed as cell growth at 10 uM; details: read-out: Activity; procedure, shortened: as §2
MDA-MB-231 = experiment: Cytotoxicity against human MDA-MB-231 cells assessed as cell growth at 10 uM; details: read-out: Activity; procedure, shortened: as §2
NCI-H460 = experiment: Cytotoxicity against human NCI-H460 cells assessed as cell growth at 10 uM; details: read-out: Activity; procedure, shortened: as §2
SK-MEL-28 = experiment: Cytotoxicity against human SK-MEL-28 cells assessed as cell growth at 10 uM; details: read-out: Activity; procedure, shortened: as §2
PC-3 = experiment: Cytotoxicity against human PC3 cells assessed as cell growth at 10 uM; details: read-out: Activity; procedure, shortened: as §2
CAKI-1 = experiment: Cytotoxicity against human Caki1 cells assessed as cell growth at 10 uM; details: read-out: Activity; procedure, shortened: as §1
NCI-H522 = experiment: Cytotoxicity against human NCI-H522 cells assessed as cell growth at 10 uM; details: read-out: Activity; procedure, shortened: as §2
OVCAR-4 = experiment: Cytotoxicity against human OVCAR4 cells assessed as cell growth at 10 uM; details: read-out: Activity; procedure, shortened: as §2
SNB-75 = experiment: Cytotoxicity against human SNB75 cells assessed as cell growth at 10 uM; details: read-out: Activity; procedure, shortened: as §2
HL-60(TB) = experiment: Cytotoxicity against human HL-60(TB) cells assessed as cell growth at 10 uM; details: read-out: Activity
Procedure, shortened: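 NCI 60-cell panel screen at a single concentration of 10 µM. Cells are grown in RPMI 1640 with 5% FBS and 2 mM L-glutamine and read by SRB protein staining at 515 nm. Percent growth is measured relative to time-zero and untreated controls; inhibition % is 100 minus growth %.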

MOLT-4 = experiment: Cytotoxicity against human MOLT4 cells assessed as cell growth at 10 uM; details: read-out: Activity; procedure, shortened: as §2

Compound `COc1cc(C)cc(-c2nn(CC#N)cc2-c2ccnc(-c3ccc(Oc4ccccc4)cc3)c2)c1` has a growth at 10 µM [1] of 94.3%, a growth at 10 µM (SK-MEL-5) of 53.8% and a growth at 10 µM (NCI/ADR-RES) of 80.3%. For the same compound, the growth at 10 µM (HCC 2998) was 93.9%, the growth at 10 µM (MCF7) was 72.1% and the growth at 10 µM (NCI-H322M) was 96.3%. For the same compound, the growth at 10 µM (SF-539) was 95.3%, the growth at 10 µM (MDA-MB-435) was 98.1% and the growth at 10 µM (T47D) was 20.1%. The inhibition of growth at 10 µM [2] was 13.5%, the growth at 10 µM (OVCAR-8) was 84.4% and the growth at 10 µM (KM12) was 100%. It also gave a growth at 10 µM (NCI-H226) of 66.5%, a growth at 10 µM [3] of 83% and a growth at 10 µM (UACC-62) of 65.8%. For the same compound, the growth at 10 µM (SR) was 95.8%, the growth at 10 µM (SN12C) was 84.8% and the growth at 10 µM (BT-549) was 96.3%. For the same compound, the growth at 10 µM (U-251) was 88.4%, the growth at 10 µM (SW-620) was 98.6% and the growth at 10 µM (MDA-MB-231) was 88.6%. The growth at 10 µM (NCI-H460) was 106%, the growth at 10 µM (SK-MEL-28) was 104% and the growth at 10 µM (PC-3) was 91.9%. For the same compound, the growth at 10 µM (CAKI-1) was 78.7%, the growth at 10 µM (NCI-H522) was 72.5% and the growth at 10 µM (OVCAR-4) was 82.9%. For the same compound, the growth at 10 µM (SNB-75) was 74.4%, the growth at 10 µM (HL-60(TB)) was 91.2% and the growth at 10 µM (MOLT-4) was 73.7%.
